The source made the active and inactive calls. The rule behind the calls is not given here.
How the values were obtained:
[1] = test system: Mycobacterium tuberculosis; assay: Activity at Mycobacterium tuberculosis recombinant riboflavin synthase after 30 mins by fluorescence assay
Method in brief: (§1)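 Recombinant M. tuberculosis riboflavin synthase (1 μM) in 100 mM Tris-HCl pH 7.0, 100 mM NaCl, 5 mM DTT, 2% DMSO. 6,7-Dimethyl-8-ribityllumazine substrate was varied 3–60 μM and inhibitor 0–200 μM. Reactions were started with substrate. Riboflavin formation was monitored at 470 nm for 30 min at 27 °C. Velocity–substrate data for all inhibitor levels were fitted by nonlinear regression to alternative inhibition models.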

[2] = molecular target: 6,7-dimethyl-8-ribityllumazine synthase (Mycobacterium tuberculosis) (UniProt P9WHE9); assay: Mixed Inhibition of Mycobacterium tuberculosis recombinant lumazine synthase
Method in brief: (§2)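 Recombinant M. tuberculosis lumazine synthase (2 μM) in 100 mM Tris-HCl pH 7.0, 100 mM NaCl, 5 mM DTT, 2% DMSO. Dihydroxybutanone phosphate was fixed at 100 μM, pyrimidinedione substrate varied 3–100 μM, and inhibitor 0–200 μM. Reactions were started with the pyrimidinedione substrate. Lumazine formation was read at 408 nm for 30 min at 27 °C. Velocity–substrate data were fitted by nonlinear regression to alternative inhibition models.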

[3] = test system: Mycobacterium tuberculosis; assay: Uncompetitive inhibition of Mycobacterium tuberculosis recombinant riboflavin synthase; method in brief: as §1
[4] = molecular target: 6,7-dimethyl-8-ribityllumazine synthase (Mycobacterium tuberculosis) (UniProt P9WHE9); assay: Uncompetitive inhibition of Mycobacterium tuberculosis recombinant lumazine synthase; method in brief: as §2

6,7-dimethyl-8-ribityllumazine synthase (Mycobacterium tuberculosis), sequence (P9WHE9 whole entry): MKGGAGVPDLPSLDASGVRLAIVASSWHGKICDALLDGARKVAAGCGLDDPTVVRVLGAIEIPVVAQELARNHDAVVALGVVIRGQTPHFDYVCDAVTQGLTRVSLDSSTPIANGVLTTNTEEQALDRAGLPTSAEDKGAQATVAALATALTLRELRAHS

SMILES	kcat [1]	inhibition [2]	inhibition [3]	inhibition [4]
O=C1Nc2ccc(S(=O)(=O)NCCOP(=O)(O)O)c3cccc1c23	0.005 s⁻¹			
O=C1Nc2ccc(S(=O)(=O)NCCCCOP(=O)(O)O)c3cccc1c23	0.00483 s⁻¹	Active		
O=C1Nc2ccc(S(=O)(=O)NCCCCCCOP(=O)(O)O)c3cccc1c23	0.00933 s⁻¹		Active	Active
O=C1Nc2ccc(S(=O)(=O)NCCCOP(=O)(O)O)c3cccc1c23	0.00467 s⁻¹	Active		
O=C1Nc2ccc(S(=O)(=O)NCCCCCOP(=O)(O)O)c3cccc1c23	0.00933 s⁻¹		Active	Active
CCOC(=O)C(=O)Nc1c(Cl)[nH]c(=O)[nH]c1=O	0.00567 s⁻¹	Active	Active	
O=C1Nc2ccc(S(=O)(=O)NCCCCC(F)(F)P(=O)(O)O)c3cccc1c23		Active		

Source: ChEMBL document CHEMBL1157805, “Virtual screening, selection and development of a benzindolone structural scaffold for inhibition of lumazine synthase” (Bioorg Med Chem, 2010)
